# Published values pooled from the literature.
# Each line is one published result; the experiments were not run side by side.
# Target: Mitogen-activated protein kinase 12 (MAPK12, Homo sapiens, UniProt P53778)
# Residues used in one study (P53778 1-367): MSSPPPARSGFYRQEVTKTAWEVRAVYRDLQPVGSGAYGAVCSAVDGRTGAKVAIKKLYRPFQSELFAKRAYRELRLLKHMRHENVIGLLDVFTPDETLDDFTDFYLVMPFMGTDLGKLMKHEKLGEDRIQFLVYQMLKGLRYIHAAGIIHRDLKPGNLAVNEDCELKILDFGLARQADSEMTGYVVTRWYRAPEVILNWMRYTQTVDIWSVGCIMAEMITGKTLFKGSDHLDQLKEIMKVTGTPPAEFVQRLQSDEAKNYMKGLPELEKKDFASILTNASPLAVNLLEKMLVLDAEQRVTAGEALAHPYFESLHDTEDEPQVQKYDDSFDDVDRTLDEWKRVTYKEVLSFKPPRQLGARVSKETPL
SMILES,assay,conditions,remaining binding [%]
CNC(=O)Nc1ccc2c(c1)[C@@]1(CC2)OC(=O)N(CC(=O)N(Cc2ccc(F)cc2)[C@@H](C)C(F)(F)F)C1=O,"cell-free assay, competition with immobilised ligand",1 µM,96
C[C@H]1CCN(c2nccc(-c3cnn4ncccc34)n2)C1,binding,1 µM,37
O=C(NCC1CCOCC1)c1n[nH]cc1NC(=O)c1c(F)cccc1F,"binding, competition with immobilised ligand",1 µM,100
Cc1cc(NC(=O)c2cccc(S(F)(F)(F)(F)F)c2)cc(-n2ccn3nc(-c4cccnc4)cc23)c1,"cell-free assay, competition with immobilised ligand",1 µM,41.7
CN(c1nccc(-c2cnn3ncccc23)n1)C1CC1,binding,1 µM,100
CN(c1ccnc(CNc2nc(Nc3ccc4c(c3)CC(=O)N4)ncc2C(F)(F)F)n1)S(C)(=O)=O,"cell-free assay, competition with immobilised ligand",1 µM,58
COc1ccnn2ncc(-c3ccnc(N(C)C)n3)c12,binding,1 µM,100
COc1cnc(Nc2cccc(S(N)(=O)=O)c2)nc1N1CCN(c2ccccc2)CC1,"binding, competition with immobilised ligand",1 µM,91
O=C(NCCCN1CCOCC1)c1ccc(Nc2nccc(-c3cc4ccccc4s3)n2)cc1,"binding, competition with immobilised ligand",1 µM,100
Cn1cc(Cl)c2c(Oc3c(F)cc(Nc4cc(Cl)nc(N)n4)cc3F)ccnc21,"cell-free assay, competition with immobilised ligand",0.1 µM,100
Nc1ncc2c(n1)-c1c([nH]c3ccc(C#CC4CC4)cc13)CCCC2,"binding, competition with immobilised ligand",1 µM,98
C=CC(=O)N1CCC(C(=O)NCC(=O)N2CCN(c3nc(-c4cnc(N)nc4C(F)F)nc(N4CCOCC4)n3)CC2)CC1,"binding, competition with immobilised ligand",1 µM,96
COc1ccc2cc(OCC3(C(=O)O)CN(C(=O)c4ccc(F)cc4)C3)ccc2c1,"cell-free assay, competition with immobilised ligand",1 µM,100
CNC(=O)[C@@H]1CC[C@@H](n2c(-c3ccc4cnccc4c3)nc3ccc(C(=O)NCc4cccc(C(N)=O)c4)cc32)C1,"binding, competition with immobilised ligand",1 µM,100
c1cnn2ncc(-c3ccnc(N4CCC45COC5)n3)c2c1,binding,1 µM,65
O=C(c1ccc(Nc2ncc(Cl)c(-c3ccc(Cl)s3)n2)cc1)N1CCC(N2CCCC2)CC1,"binding, competition with immobilised ligand",1 µM,100
Cc1cnn2ncc(-c3ccnc(N(C)C)n3)c2c1,binding,1 µM,85
Cc1cc(Nc2nccc(C)n2)cc(-c2cnc([C@@]3(O)CC[C@H](C(=O)O)C(C)(C)C3)s2)c1,"binding, competition with immobilised ligand",1 µM,31.2
CN(C)c1ncc(F)c(-c2cnn3ncccc23)n1,binding,1 µM,100
O=C(c1ccc(Nc2ncc(Cl)c(-c3cc4ccccc4s3)n2)cc1)N1CCC(N2CCCC2)CC1,"binding, competition with immobilised ligand",1 µM,86
